Experimental data: ChEMBL document CHEMBL3588831, “Synthesis and in Vivo Evaluation of [123I]Melanin-Targeted Agents” (J Med Chem, 2015)

How the values were obtained:
Conditions in all cases: in vivo
Mus musculus [1] = test: Biodistribution in eyes of C57BL/6J mouse bearing mouse B16F0 cells at 0.37 to 1.85 MBq, iv after 6 hrs by gamma counting method; assay type: ADME, organism-based, Eye
Summary of the method: (§1)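 Female C57BL/6J mice (5−6 weeks), s.c. inoculated on left flank with 3 × 10^5 B16F0 cells in Ca2+/Mg2+-free PBS, used 11 days later (tumors 2−12 mm). Radiotracer given via tail vein in 100 μL (~0.37 MBq for 1−24 h, 1.85 MBq for 48 h). Organs dissected, weighed, γ-counted, decay corrected. Expressed as % ID/g against injected-dose dilutions. Mean ± SEM, n = 5.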

[2] = Ratio of AUC in tumor to gastrointestinal tract of C57BL/6J mouse bearing mouse B16F0 cells at 0.37 to 1.85 MBq, iv by gamma counting method; assay type: ADME, organism-based
Summary of the method: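 Biodistribution in B16F0-bearing C57BL/6J mice given i.v. tail-vein tracer (~0.37 MBq for 1–24 h, 1.85 MBq for 48 h). Sacrifice at 1, 3, 6, 16, 24 and 48 h, then organs dissected, weighed and γ-counted as decay-corrected % ID/g. Tumor AUC divided by each organ AUC; mean of ratios ± SEM, n = 5.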

Liver = test: Biodistribution in liver of C57BL/6J mouse bearing mouse B16F0 cells at 0.37 to 1.85 MBq, iv after 3 hrs by gamma counting method; assay type: ADME, organism-based; summary of the method: as §1
Mus musculus [3] = test: Biodistribution in small gastrointestinal tract of C57BL/6J mouse bearing mouse B16F0 cells at 0.37 to 1.85 MBq, iv after 16 hrs by gamma counting method; assay type: ADME, organism-based, Small intestine; summary of the method: as §1

| SMILES | Drug uptake (Mus musculus [1]) [% ID/g] | Ratio [2] | Drug uptake (Liver) [% ID/g] | Drug uptake (Mus musculus [3]) [% ID/g] |
| --- | --- | --- | --- | --- |
| O=C(c1ccc2c(n1)NCCC2)N1CCN(Cc2ccc([123I])cc2)CC1 | 52.8 | 1.8 | 13.2 | 1.4 |
| O=C(c1ccc2cccnc2n1)N1CCN(Cc2ccc([123I])cc2)CC1 | 37.2 | 5.5 | 13.4 | 1.3 |
| O=C(CN1Cc2ccccc2C1=O)N1C[C@H]2CN(Cc3ccc([123I])cc3)C[C@H]2C1 | 21.8 | 2.9 | 5.6 | 0.5 |
| O=C(CN1Cc2ccccc2C1=O)NC1CCN(Cc2ccc([123I])cc2)CC1 | 28.1 | 3 | 38.8 | 3.7 |
